Blank lines part the entries; values can stand above or below the substance they belong to.
Experiments:
[1] = biological target: CHD4 PHD2 finger (Homo sapiens, UniProt Q14839); assay: NMR titration; format: binding; details: for NMR exchange regime: 1H,15N HSQC titration, NMR time scale
[2] = biological target: CHD4 PHD2 E447A mutant (Homo sapiens, UniProt Q14839, E450A); assay: NMR titration, E447A mutant; format: binding
Procedure, shortened: (§1)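 Point mutant of the PHD2 finger was made by PCR mutagenesis and expressed as a GST fusion in E. coli BL21(DE3) pLysS on ¹⁵NH₄Cl minimal medium. It was purified on glutathione beads, tag-cleaved, then held in 20 mM Tris pH 6.8–7.5, 150 mM NaCl, 10 mM DTT and 1 mM NaN₃. ¹H,¹⁵N HSQC was run at 500 MHz with increasing 12-mer histone tail peptides. Kd came from a nonlinear least-squares fit of normalized shift changes.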

[3] = biological target: CHD4 PHD2 C460W mutant (Homo sapiens, UniProt Q14839, C463W); assay: NMR titration, C460W mutant; format: binding
Procedure, shortened: as §1

[4] = tested on: PHD fingers of BHC80 and AIRE (mutants); details: aspartate to alanine or hydrophobic residue to tryptophan; ref [17],[27]; cited from earlier work
[5] = tested on: CHD4 PHD2 finger, Asp^454 substituted with valine; assay: Binding of PHD2 with Asp454 substituted with valine; details: Asp454 to valine mutant
[6] = tested on: CHD4 PHD2 F448A mutant; assay: Binding and NMR of F448A mutant; details: F448A mutant vs wild-type
Procedure, shortened: as §1

[7] = tested on: CHD4 PHD2 finger (GST-fusion); format: binding; details: C-terminal biotinylated peptides (residues 1–21; H3K27/H3K36 residues 21–44), streptavidin–Sepharose beads, 50 mM Tris pH 7.5, 150 mM NaCl, 0.05% Nonidet P-40; anti-GST HRP detection

Sequence of CHD4 PHD2 finger (Q14839 449-496 limits assumed): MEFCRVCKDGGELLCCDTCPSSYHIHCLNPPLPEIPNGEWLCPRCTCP
Sequence of CHD4 PHD2 E447A mutant (Q14839 449-496 E450A limits assumed): as the sequence (Q14839 449-496 limits assumed) above, with E2A counted along it
Sequence of CHD4 PHD2 C460W mutant (Q14839 449-496 C463W limits assumed): as the sequence (Q14839 449-496 limits assumed) above, with C15W counted along it

NMR exchange regime [1]: intermediate-to-fast exchange regime
Binding compared with wild-type [5]: significantly compromised
Binding compared with wild-type [6]: more weakly
Substance: H3K9me3: histone H3 tri-methylated at Lys^9

NMR exchange regime [1]: fast exchange regime
Substance: H3K4me3: histone H3 tri-methylated at Lys^4
Binding in pull-down (Western blot) [7]: significantly weaker

NMR changes on titration ([1]; wild-type PHD2, even a 10-fold excess of peptide): no changes
Substance: H3(3-10): peptide comprising residues Thr^3–Ser^10 but lacking Ala^1 and Arg^2 (TKQTARKS)

The next lines start with the substance.

Substance: unmodified H3: unmodified histone H3 N-terminal tail peptide (residues 1–21 biotinylated in pull-down; 12-mer in NMR)
NMR exchange regime [1]: intermediate-to-fast exchange regime
Kd ([2]; E447A mutant): 900 µM
Binding compared with wild-type ([2]; E447A mutant vs wild-type): significantly weaker
Kd ([3]; C460W mutant): 3700 µM
Binding compared with wild-type ([3]; C460W mutant vs wild-type): significantly weaker
Interaction with mutant PHD fingers [4]: abolish interactions

Substance: H3K9ac: histone H3 acetylated at Lys^9 (20-mer, Anaspec, in NMR; residues 1–21 in pull-down)
NMR exchange regime [1]: intermediate-to-fast exchange regime
Binding compared with wild-type [6]: more weakly

Substance: H3K9me1: histone H3 mono-methylated at Lys^9
Binding in pull-down (Western blot) [7]: able to recognize

Substance: H3K4me1: histone H3 mono-methylated at Lys^4
Binding in pull-down (Western blot) [7]: significantly weaker

From publication PMC2885444 (The Biochemical journal, 2009)
